Results published in ChEMBL document CHEMBL2321751, “Optimization of chloronitrobenzamides (CNBs) as therapeutic leads for human African trypanosomiasis (HAT)” (J Med Chem, 2013).
≈ marks a conversion by molar mass, not a printed value.

Legend:
[1] = tested on: Trypanosoma brucei brucei; assay: Antitrypanosomal activity against blood stream stage of Trypanosoma brucei brucei after 48 hrs by Cell Titre Glo assay; type: functional, organism-based
Method in brief: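 Culture-adapted parasites were grown in HMI-9 with 10% heat-inactivated FBS, 10% Serum Plus and penicillin/streptomycin to 1 × 10⁶ cells/mL, then diluted to 1 × 10⁴ cells/mL. DMSO dilution series were pin-transferred and plates held 48 h at 37 °C in 5% CO2. After 30 min at room temperature, CellTiter-Glo was added and luminescence read after 8 min.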

[2] = tested on: HEK293; assay: Cytotoxicity against HEK293 cells after 72 hrs by Cell Titre Glo assay; type: cell-based; details: Homo sapiens, HEK293, 72 h
Method in brief: (§1)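 Human cells grown to 80% confluence were plated in 384-well format and received compound dilutions by pin tool. After 72 h at 37 °C in 5% CO2, viability was measured by CellTiter-Glo luminescence.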

[3] = tested on: HepG2; assay: Cytotoxicity against human HepG2 cells after 72 hrs by Cell Titre Glo assay; type: cell-based; details: HepG2, 72 h; method in brief: as §1
[4] = tested on: BJ; assay: Cytotoxicity against human BJ cells after 72 hrs by Cell Titre Glo assay; type: cell-based; method in brief: as §1
[5] = Permeability of the compound at pH 7.4 by PAMPA; type: ADME; details: for permeability: pampa, BLD = below limit of detection; for Papp: PAMPA, read-out: permeability
Method in brief: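 Compound (10 mM DMSO stock) was diluted in system solution buffer pH 7.4 and placed in the donor chamber of a PAMPA sandwich whose membrane was coated with GIT lipid. Acceptor buffer filled the acceptor chamber, and the assembly was stirred for 30 min. Donor and acceptor UV spectra (250–500 nm) were compared with a reference to give the permeability coefficient. Run in triplicate.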

[6] = Kinetic solubility of the compound in PBS buffer at pH 7.4 after 18 hrs by UV spectrophotometric analysis; type: physicochemical; details: for Kinetic_solubility: buffer, pH 7.4, 18 h, BLD = below limit of detection; for solubility kinetic at 18 h: PBS buffer, pH 7.4, read-out: Kinetic_solubility
Method in brief: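 Compound from a 10 mM stock was added to PBS pH 7.4 and left 18 h at room temperature. The suspension was filtered, and the filtrate was mixed 1:1 with 1-propanol. Solubility was derived from UV spectrum AUC (250–500 nm) relative to a 1-propanol/PBS reference. Run in triplicate.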

[7] = tested on: Raji; assay: Cytotoxicity against human Raji cells after 72 hrs by Cell Titre Glo assay; type: cell-based; method in brief: as §1
[8] = tested on: Trypanosoma brucei brucei; assay: Antitrypanosomal activity against Trypanosoma brucei brucei 221 after 48 hrs by Cell Titre Glo assay; type: functional, organism-based; details: Trypanosoma brucei, 221, 48 h
Method in brief: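 Bloodstream-form parasites grown in HMI-9 with 10% heat-inactivated FBS, 10% Serum Plus and penicillin/streptomycin at 37 °C, 5% CO₂, to 1 × 10⁶ cells/mL. Diluted to 1 × 10⁴ cells/mL, then dosed with a DMSO dilution series by pin transfer. Incubated 48 h at 37 °C, 5% CO₂. Viability read by CellTiter-Glo luminescence. EC₅₀ from a variable-slope sigmoidal fit. Mean of six replicates, errors as 95% CI.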

[9] = tested on: Trypanosoma brucei gambiense; assay: Antitrypanosomal activity against Trypanosoma brucei gambiense STIB930 after 70 hrs by Alamar Blue assay; type: functional, organism-based; details: STIB930, 70 h
Method in brief: (§2)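 T. b. gambiense strains were grown in HMI-9 with 15% heat-inactivated FBS and 5% human serum. 10000 trypanosomes per well were seeded into serial drug dilutions and held 70 h at 37 °C in humidified 5% CO2. Resazurin was then added for a further 4–6 h, and fluorescence was read (ex 536/em 588 nm). IC50 was taken by linear regression from sigmoidal dose-inhibition curves.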

[10] = tested on: Trypanosoma brucei rhodesiense; assay: Antitrypanosomal activity against bloodstream forms of wild type Trypanosoma brucei rhodesiense STIB900 after 70 hrs by Alamar Blue assay; type: functional, organism-based; details: STIB900, 70 h
Method in brief: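 T. b. rhodesiense STIB 900 was cultured in MEM with Earle's salts and Baltz supplements (0.2 mM 2-mercaptoethanol, 1 mM Na-pyruvate, 0.5 mM hypoxanthine, 15% heat-inactivated horse serum). 2000 bloodstream forms per well were exposed to serial drug dilutions for 70 h at 37 °C in humidified 5% CO2. Resazurin followed for 2–4 h, read by fluorescence (ex 536/em 588 nm). IC50 came from sigmoidal curves by linear regression.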

[11] = tested on: Trypanosoma brucei gambiense; assay: Antitrypanosomal activity against Trypanosoma brucei gambiense KO48 after 70 hrs by Alamar Blue assay; type: functional, organism-based; details: KO48, 70 h; method in brief: as §2
[12] = tested on: Trypanosoma brucei gambiense; assay: Antitrypanosomal activity against Trypanosoma brucei gambiense DAL 898R after 70 hrs by Alamar Blue assay; type: functional, organism-based; method in brief: as §2

| Structure (SMILES) | EC50 [1] | EC50 [2] | EC50 [3] | EC50 [4] | EC50 [7] | EC50 [8] | further results |
| --- | --- | --- | --- | --- | --- | --- | --- |
| O=C(Nc1nc2ccccc2s1)c1cc([N+](=O)[O-])ccc1Cl | 1.6 µM | – | – | – | – | – | – |
| O=C(Nc1ccc(F)c(Cl)c1)c1cc([N+](=O)[O-])ccc1Cl | 0.95 µM | – | – | – | – | – | – |
| Cc1c(NC(=O)c2cc([N+](=O)[O-])ccc2Cl)cccc1-c1nc2ccccc2s1 | – | > 25 µM | > 25 µM | > 25 µM | > 25 µM | 0.68 µM | permeability [5]: BLD; Kinetic_solubility [6]: BLD |
| O=C(Nc1ccc(O)c(-c2nc3ccccc3s2)c1)c1cc([N+](=O)[O-])ccc1Cl | – | > 25 µM | > 25 µM | > 25 µM | > 25 µM | > 33 µM | permeability [5]: BLD; solubility kinetic at 18 h [6]: 0.023 µM (≈ 0.00979 µg/mL) |
| O=C(Nc1cc(-c2nc3ccccc3s2)ccc1F)c1cc([N+](=O)[O-])ccc1Cl | – | > 25 µM | > 25 µM | > 25 µM | > 25 µM | 0.16 µM | EC50 [9]: 0.2 µM; EC50 [10]: 0.23 µM; Papp [5]: 1910 nm/s; Kinetic_solubility [6]: BLD |
| O=C(Nc1ccc(F)c(-c2nc3ccccc3s2)c1)c1cc([N+](=O)[O-])ccc1Cl | – | > 25 µM | > 25 µM | > 25 µM | > 25 µM | 0.25 µM | EC50 [9]: 0.063 µM; EC50 [10]: 0.069 µM; Papp [5]: 170 nm/s; solubility kinetic at 18 h [6]: 0.49 µM (≈ 0.21 µg/mL) |
| COc1ccc(-c2nc3ccccc3s2)cc1NC(=O)c1cc([N+](=O)[O-])c(N2CCN(C)CC2)cc1Cl | – | > 25 µM | > 25 µM | > 25 µM | > 25 µM | 0.14 µM | EC50 [9]: 0.073 µM; EC50 [10]: 0.17 µM; Papp [5]: 6760 nm/s; solubility kinetic at 18 h [6]: 0.5 µM (≈ 0.269 µg/mL) |
| COC(=O)C1CCN(c2cc(Cl)c(C(=O)Nc3cc(-c4nc5ccccc5s4)ccc3C)cc2[N+](=O)[O-])CC1 | – | > 25 µM | > 25 µM | > 25 µM | > 25 µM | 0.31 µM | Papp [5]: 240 nm/s; Kinetic_solubility [6]: BLD |
| COc1cc(Cl)c(C(=O)Nc2cccc(-c3nc4ccccc4s3)c2)cc1[N+](=O)[O-] | – | > 25 µM | > 25 µM | > 25 µM | > 25 µM | 0.33 µM | Papp [5]: 120 nm/s; solubility kinetic at 18 h [6]: 0.01 µM (≈ 0.0044 µg/mL) |
| Cc1ccc(-c2nc3ccccc3s2)cc1NC(=O)c1cc([N+](=O)[O-])c(N2CCCCC2)cc1Cl | – | > 25 µM | > 25 µM | > 25 µM | > 25 µM | 0.73 µM | Papp [5]: < 10 nm/s; Kinetic_solubility [6]: BLD |
| O=C(Nc1ccc([N+](=O)[O-])cc1)c1cc([N+](=O)[O-])ccc1Cl | 1.8 µM | – | – | – | – | – | – |
| O=C(Nc1ccc2oc(-c3ccccc3Cl)nc2c1)c1cc([N+](=O)[O-])ccc1Cl | 2.8 µM | – | – | – | – | – | – |
| O=C(Nc1ccc2oc(-c3ccccc3Br)nc2c1)c1cc([N+](=O)[O-])ccc1Cl | 4.2 µM | – | – | – | – | – | – |
| O=C(Nc1ccc2oc(-c3ccccc3F)nc2c1)c1cc([N+](=O)[O-])ccc1Cl | 4.9 µM | – | – | – | – | – | – |
| O=C(Nc1ccc2oc(-c3ccccc3)nc2c1)c1cc([N+](=O)[O-])ccc1Cl | 6.1 µM | – | – | – | – | – | – |
| O=C(Nc1nc(-c2ccc(F)cc2)cs1)c1cc([N+](=O)[O-])ccc1Cl | 0.37 µM | – | – | – | – | – | – |
| O=C(Nc1nc(-c2ccc(F)cc2F)cs1)c1cc([N+](=O)[O-])ccc1Cl | 0.4 µM | – | – | – | – | – | – |
| Cc1sc(NC(=O)c2cc([N+](=O)[O-])ccc2Cl)nc1-c1ccccc1 | 0.54 µM | – | – | – | – | – | – |

| Structure (SMILES) | EC50 [1] | EC50 [2] | EC50 [3] | EC50 [4] | EC50 [7] | EC50 [8] | further results |
| --- | --- | --- | --- | --- | --- | --- | --- |
| Cc1ccc(-c2csc(NC(=O)c3cc([N+](=O)[O-])ccc3Cl)n2)cc1 | 1.2 µM | – | – | – | – | – | – |
| COc1ccc(OC)c(-c2csc(NC(=O)c3cc([N+](=O)[O-])ccc3Cl)n2)c1 | 2.1 µM | – | – | – | – | – | – |
| COc1cccc2sc(NC(=O)c3cc([N+](=O)[O-])ccc3Cl)nc12 | 0.5 µM | – | – | – | – | – | – |
| O=C(Nc1cccc(C(F)(F)F)c1)c1cc([N+](=O)[O-])ccc1Cl | 0.95 µM | – | – | – | – | – | – |
| O=C(Nc1cc(C(F)(F)F)ccc1Cl)c1cc([N+](=O)[O-])ccc1Cl | 0.52 µM | – | – | – | – | – | – |
| O=C(Nc1cccc(Br)c1)c1cc([N+](=O)[O-])ccc1Cl | 1.8 µM | – | – | – | – | – | – |
| COc1ccc2nc(NC(=O)c3cc([N+](=O)[O-])ccc3Cl)sc2c1 | 0.98 µM | – | – | – | – | – | – |
| Cc1ccc2nc(NC(=O)c3cc([N+](=O)[O-])ccc3Cl)sc2c1 | 1.1 µM | – | – | – | – | – | – |
| Cc1ccc2nc(NC(=O)c3cc([N+](=O)[O-])ccc3Cl)[nH]c2c1 | > 33 µM | – | – | – | – | – | – |
| Cc1ccc(-c2nc3cc(Cl)ccc3o2)cc1NC(=O)c1cc([N+](=O)[O-])ccc1Cl | > 33 µM | – | – | – | – | – | – |
| O=C(Nc1ccc(-c2nc3ccccc3o2)cc1)c1cc([N+](=O)[O-])ccc1Cl | 6.1 µM | – | – | – | – | – | – |
| O=C(Nc1cccc(-c2nc3ncccc3o2)c1)c1cc([N+](=O)[O-])ccc1Cl | 3.1 µM | – | – | – | – | – | – |
| O=C(Nc1ccc(-c2nc3ccccc3[nH]2)cc1)c1cc([N+](=O)[O-])ccc1Cl | 4.1 µM | – | – | – | – | – | – |
| O=C(Nc1cc(C(F)(F)F)cc(C(F)(F)F)c1)c1cc([N+](=O)[O-])ccc1Cl | – | 14 µM | > 27 µM | 22 µM | 14 µM | 9.6 µM | Papp [5]: 440 nm/s; Kinetic_solubility [6]: BLD |
| O=C(Nc1nc(-c2ccc(Cl)cc2)cs1)c1cc([N+](=O)[O-])ccc1Cl | – | 15 µM | > 27 µM | 18 µM | 12 µM | 4.6 µM | Papp [5]: 30 nm/s; Kinetic_solubility [6]: BLD |
| O=C(Nc1ccc(-c2nc3ccccc3s2)cc1)c1cc([N+](=O)[O-])ccc1Cl | – | > 27 µM | > 27 µM | > 27 µM | > 27 µM | 1.1 µM | permeability [5]: BLD; Kinetic_solubility [6]: BLD |
| O=C(Nc1cc(-c2nc3ccccc3o2)ccc1F)c1cc([N+](=O)[O-])ccc1Cl | – | > 25 µM | > 25 µM | > 25 µM | > 25 µM | 0.3 µM | Papp [5]: 2140 nm/s; Kinetic_solubility [6]: BLD |
| Nc1nc(N)nc(Nc2ccc([As]3SCC(CO)S3)cc2)n1 (configuration not stated) [MELARSOPROL] | – | – | – | – | – | – | EC50 [11]: 0.014 µM; EC50 [12]: 0.012 µM; EC50 [9]: 0.0067 µM; EC50 [10]: 0.0072 µM |
